From ChEMBL document CHEMBL5608236, “A Photoactivatable Version of Ivabradine Enables Light-Induced Block of HCN Current In Vivo” (J Med Chem, 2024)
Active and inactive are the calls of the source. The calls are words filed in the database; no cut-off is given here.

Assays:
[1] = Drug accumulation in human HEK-293T cells transfected with RFP-fused human HCN1 assessed as increase in fluorescent signal at 30 uM incubated for 15 mins by fluorescent microscopic analysis; format: ADME, cell-based; settings: 0.25 h
Procedure, shortened: (§1)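 HEK293T cells incubated with 30 μM compound in buffer for 15 min, or perfused for 5 min. Intracellular autofluorescence (excitation 405 nm, emission 518 nm) imaged by fluorescence microscopy, with images taken during 10 min of washout.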

[2] = Drug accumulation in human HEK-293T cells transfected with RFP-fused human HCN1 assessed as increase in fluorescent signal at 30 uM measured for 25 mins by fluorescent microscopic analysis; format: ADME, cell-based; procedure, shortened: as §1
HEK-293T = assay: Cytotoxicity against human HEK-293T cells assessed as reduction in cell viability at 100 uM incubated upto 48 hrs by live/dead TM red staining based fluorescent microscopic analysis; format: toxicity
Procedure, shortened: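 HEK293T cells in DMEM high-glucose with 10% FBS and 1% PenStrep, treated at 80-90% confluency with 100 μM compound added to growth medium; untreated and 0.5% DMSO controls, heat-killed (60 °C, 20 min) positive control. After 8, 16, 24 or 48 h, cells detached, stained with LIVE-DEAD NearIF in PBS, imaged at 640 nm excitation; dead cells counted in three random quadrants per triplicate.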

[3] = In vivo inhibition of HCN4 in Zebrafish larvae assessed as reduction in heart rate at 1 mM administered at 48 hpf along with 0.5 mW/mm2 of UV light irradiation exposure at 365 nm measured upto 60 mins (reference value: 84 +/- 1 %); format: functional, Danio rerio
[4] = In vivo inhibition of HCN4 in Zebrafish larvae assessed as reduction in heart rate at 1 mM administered at 48 hpf along with 2 mW/mm2 of blue light irradiation exposure at 436 nm measured upto 60 mins (reference value: 80 +/- 1 %); format: functional, Danio rerio
[5] = Solubility of compound in HEPES buffer at pH 7.4 by UV-Visible spectra analysis; format: physicochemical
[6] = Fluorescence property of compound in HEPES buffer at pH 7.4 assessed as quantum yield at 1.5 mM under irradiation with 365 nm light by UV-Visible spectra analysis; format: physicochemical; settings: pH 7.4, 1500 µM
[7] = Fluorescence property of compound in HEPES buffer at pH 7.4 assessed as quantum yield at 1.5 mM under irradiation with 395 nm light by UV-Visible spectra analysis; format: physicochemical; settings: pH 7.4, 1500 µM
[8] = Fluorescence property of compound in HEPES buffer at pH 7.4 assessed as quantum yield at 1.5 mM under irradiation with 440 nm light by UV-Visible spectra analysis; format: physicochemical; settings: pH 7.4, 1500 µM
[9] = target: T1, Potassium/sodium hyperpolarization-activated cyclic nucleotide-gated channel 1 (Homo sapiens) (UniProt O60741); assay: Inhibition of RFP-fused human HCN1 transfected in HEK-293T cells at 100 uM at holding potential of -110 mV under dark condition by whole cell patch clamp electrophysiology; format: cell-based
T1 sequence (whole entry): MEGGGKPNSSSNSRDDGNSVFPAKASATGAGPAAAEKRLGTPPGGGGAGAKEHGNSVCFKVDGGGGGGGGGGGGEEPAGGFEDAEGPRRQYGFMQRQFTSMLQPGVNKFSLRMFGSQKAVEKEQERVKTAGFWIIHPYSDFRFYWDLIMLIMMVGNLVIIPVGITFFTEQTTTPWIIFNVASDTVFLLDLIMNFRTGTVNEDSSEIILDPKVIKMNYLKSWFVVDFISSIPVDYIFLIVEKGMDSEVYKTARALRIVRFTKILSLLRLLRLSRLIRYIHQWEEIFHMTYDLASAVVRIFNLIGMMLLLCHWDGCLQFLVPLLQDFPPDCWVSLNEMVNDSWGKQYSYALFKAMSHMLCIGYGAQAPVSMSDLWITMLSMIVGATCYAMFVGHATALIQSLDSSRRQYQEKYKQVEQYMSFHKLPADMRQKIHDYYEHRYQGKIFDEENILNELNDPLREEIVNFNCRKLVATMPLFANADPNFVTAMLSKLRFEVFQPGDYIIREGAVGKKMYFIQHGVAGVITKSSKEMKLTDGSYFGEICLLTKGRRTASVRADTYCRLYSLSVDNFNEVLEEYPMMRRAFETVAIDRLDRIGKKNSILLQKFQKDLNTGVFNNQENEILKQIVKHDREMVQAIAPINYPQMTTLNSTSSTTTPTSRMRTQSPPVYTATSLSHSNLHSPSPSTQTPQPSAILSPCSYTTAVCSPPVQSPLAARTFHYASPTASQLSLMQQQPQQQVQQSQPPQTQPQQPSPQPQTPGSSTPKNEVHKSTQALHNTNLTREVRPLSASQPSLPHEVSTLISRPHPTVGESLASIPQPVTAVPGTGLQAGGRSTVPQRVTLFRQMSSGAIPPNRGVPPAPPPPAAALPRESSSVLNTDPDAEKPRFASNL
Procedure, shortened: (§2)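 RFP-hHCN1 transiently expressed in HEK293T; whole-cell patch clamp at room temperature, 5 kHz sampling, 1 kHz filter. Steps to -110 mV (1.8 s) and +5 mV (0.5 s) every 5.5 s from -20 mV holding. Compound added to extracellular solution by perfusion, either in the dark, pre-illuminated (395 nm 0.5 mW/mm2, or 440 nm 1 mW/mm2 for 1 min) or illuminated during perfusion. Fractional block = current reduction/control current; mean ± SEM.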

[10] = target: T1, Potassium/sodium hyperpolarization-activated cyclic nucleotide-gated channel 1 (Homo sapiens); assay: Inhibition of RFP-fused human HCN1 transfected in HEK-293T cells at 30 uM at holding potential of -110 mV pre-exposed with 0.5 mW/mm2 of UV light irradiation at 395 nm by whole cell patch clamp electrophysiology; format: cell-based; procedure, shortened: as §2
[11] = target: T1, Potassium/sodium hyperpolarization-activated cyclic nucleotide-gated channel 1 (Homo sapiens); assay: Inhibition of RFP-fused human HCN1 transfected in HEK-293T cells at 30 uM at holding potential of -110 mV with 0.5 mW/mm2 of UV light irradiation exposure at 395 nm by whole cell patch clamp electrophysiology; format: cell-based; procedure, shortened: as §2
[12] = target: T1, Potassium/sodium hyperpolarization-activated cyclic nucleotide-gated channel 1 (Homo sapiens); assay: Inhibition of RFP-fused human HCN1 transfected in HEK-293T cells at 30 uM at holding potential of -110 mV pre-exposed with 0.5 mW/mm2 of UV light irradiation at 395 nm by whole cell patch clamp electrophysiology relative to IVA; format: cell-based; procedure, shortened: as §2
[13] = target: T1, Potassium/sodium hyperpolarization-activated cyclic nucleotide-gated channel 1 (Homo sapiens); assay: Inhibition of RFP-fused human HCN1 transfected in HEK-293T cells at 30 uM at holding potential of -110 mV with 0.5 mW/mm2 of UV light irradiation exposure at 395 nm by whole cell patch clamp electrophysiology relative to IVA; format: cell-based; procedure, shortened: as §2
[14] = target: T1, Potassium/sodium hyperpolarization-activated cyclic nucleotide-gated channel 1 (Homo sapiens); assay: Inhibition of RFP-fused human HCN1 transfected in HEK-293T cells at 30 uM at holding potential of -110 mV with 1 mW/mm2 of blue light irradiation exposure at 440 nm by whole cell patch clamp electrophysiology relative to IVA; format: cell-based; procedure, shortened: as §2
[15] = target: T1, Potassium/sodium hyperpolarization-activated cyclic nucleotide-gated channel 1 (Homo sapiens); assay: Inhibition of RFP-fused human HCN1 transfected in HEK-293T cells at 100 uM at holding potential of -110 mV pre-exposed with 1 mW/mm2 of blue light irradiation at 440 nm by whole cell patch clamp electrophysiology relative to IVA; format: cell-based; procedure, shortened: as §2
[16] = target: T1, Potassium/sodium hyperpolarization-activated cyclic nucleotide-gated channel 1 (Homo sapiens); assay: Inhibition of RFP-fused human HCN1 transfected in HEK-293T cells at 100 uM at holding potential of -110 mV with 1 mW/mm2 of blue light irradiation exposure at 440 nm by whole cell patch clamp electrophysiology relative to IVA; format: cell-based; procedure, shortened: as §2
Neuron [17] = assay: Inhibition of HCN in mouse brain neuron assessed as reduction of hyperpolarization-activated current (Ih) at 30 to 100 uM at holding potential of -70 to -120 mV with UV light irradiation at 365 nm by whole cell patch clamp electrophysiology; format: tissue-based; settings: dose 30-100 µM
Procedure, shortened: (§3)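 Dendritic whole-cell recordings on L5 neurons of medial prefrontal cortex in acute slices from male mice (2-3 months), aCSF at 32-34 °C with D-APV, DNQX, CGP and gabazine. Ih evoked by steps to -120 mV (1.8 s) then +5 mV (0.15 s) from -70 mV holding. Compound bath-perfused at 30 or 100 μM with 365 nm illumination of the slice (23.5 mW); steady-state current compared before and at full effect; paired t-test.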

[18] = Stability in human plasma at 40 mM incubated upto 24 hrs by UV-HPLC analysis; format: ADME, cell-free; settings: 1000 µM, in the assay text read “1 mM” for “40 mM”
Procedure, shortened: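 A 40 mM stock was added to human plasma (10 into 390 parts) and incubated at 37 °C for 24 h, in duplicate. At time points, aliquots were quenched in 3 volumes of cold acetonitrile, centrifuged at 4 °C for 10 min, filtered and analysed by HPLC-UV (C18, TFA water/acetonitrile gradient, detection at 280 nm).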

Neuron [19] = assay: Inhibition of HCN in mouse brain neuron assessed as reduction of hyperpolarization-activated current (Ih) at 30 uM at holding potential of -70 to -120 mV with UV light irradiation at 365 nm by whole cell patch clamp electrophysiology; format: tissue-based; procedure, shortened: as §3
[20] = target: T1, Potassium/sodium hyperpolarization-activated cyclic nucleotide-gated channel 1 (Homo sapiens); assay: Inhibition of RFP-fused human HCN1 transfected in HEK-293T cells at 100 uM at holding potential of -110 mV under UV light exposure by whole cell patch clamp electrophysiology; format: cell-based; procedure, shortened: as §2
Neuron [21] = assay: Inhibition of HCN in mouse brain neuron assessed as reduction of hyperpolarization-activated current (Ih) at 100 uM at holding potential of -70 to -120 mV with UV light irradiation at 365 nm by whole cell patch clamp electrophysiology; format: tissue-based; procedure, shortened: as §3

Row | SMILES | Activity (HEK-293T) | inhibition (INH) [3] [%] | inhibition (INH) [4] [%] | solubility [5] [µM] | Activity [6] | Activity [7] | Activity [8] | inhibition [9] | further results
1 | COc1cc2c(cc1OC)CC(=O)N(CCC[N+](C)(Cc1ccc3ccc(O)c(Br)c3n1)C[C@H]1Cc3cc(OC)c(OC)cc31)CC2.CS(=O)(=O)[O-] (stereo not given in full) | Non-Toxic | 51 | 49 | 550 | 0.091 | 0.041 | 0.051 |  | Drug uptake [1]: Active; Drug uptake [2]: Active
2 | COc1cc2c(cc1OC)CC(=O)N(CCC[N+](C)(Cc1ccc3ccc(O)c(Br)c3n1)C[C@H]1Cc3cc(OC)c(OC)cc31)CC2 (stereo not given in full) |  |  |  |  |  |  |  | inactive | inhibition [10]: Active; inhibition [11]: Active; inhibition [12]: 95%; inhibition [13]: 85%; inhibition [14]: 65%; inhibition [15]: 85%; inhibition [16]: 85%; inhibition (Neuron [17]): Active
3 | COc1cc2c(cc1OC)CC(=O)N(CCC[N+](C)(Cc1ccc3ccc(O)c(Br)c3n1)C[C@H]1Cc3cc(OC)c(OC)cc31)CC2.[OH-] (stereo not given in full) |  | 49 | 51 | 430 | 0.073 | 0.034 | 0.062 |  | Stability [18]: Stable
4 | COc1cc2c(cc1OC)CC(=O)N(CCCN(C)C[C@H]1Cc3cc(OC)c(OC)cc31)CC2 |  |  |  |  |  |  |  |  | inhibition (Neuron [19]): Active
5 | OCc1ccc2ccc(O)c(Br)c2n1 | Non-Toxic |  |  |  |  |  |  | inactive | inhibition [20]: inactive; inhibition (Neuron [21]): inactive
